In ChEMBL document CHEMBL2146377, “Rational design of 4-aryl-1,2,3-triazoles for indoleamine 2,3-dioxygenase 1 inhibition” (J Med Chem, 2012) one finds IC50, inhibition and CC50 data, which are given here for 61 molecules.

The target in assay [1] is T1, Indoleamine 2,3-dioxygenase 1 (Homo sapiens, UniProt P14902). Kind of assay: Inhibition of human IDO1 transfected in mouse P815B clone-6 cells by HPLC analysis. The assay is classed as cell-based.
Target sequence in this assay (P14902 whole entry): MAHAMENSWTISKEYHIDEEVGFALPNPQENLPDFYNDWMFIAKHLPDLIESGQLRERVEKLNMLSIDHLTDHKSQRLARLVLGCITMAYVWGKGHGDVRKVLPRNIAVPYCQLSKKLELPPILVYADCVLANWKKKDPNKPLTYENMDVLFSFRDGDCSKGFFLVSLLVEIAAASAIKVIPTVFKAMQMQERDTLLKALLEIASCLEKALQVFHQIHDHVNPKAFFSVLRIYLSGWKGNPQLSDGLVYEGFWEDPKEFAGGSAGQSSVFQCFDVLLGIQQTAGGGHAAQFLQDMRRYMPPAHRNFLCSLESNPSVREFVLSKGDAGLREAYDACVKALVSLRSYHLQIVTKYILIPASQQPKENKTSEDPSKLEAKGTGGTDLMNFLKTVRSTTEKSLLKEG
The target of assay [2] is T1, Indoleamine 2,3-dioxygenase 1. Kind of assay: Inhibition of human IDO1 transfected in HEK293 clone 6 cells by HPLC analysis. The assay is classed as cell-based.
Target sequence in this assay (P14902 whole entry, looked up): as the sequence (P14902 whole entry) above
The target of assay [3] is Indoleamine 2,3-dioxygenase 1 (Mus musculus, UniProt P28776). Kind of assay: Inhibition of mouse IDO1 in P815 clone 6 cells by HPLC analysis. The assay is classed as cell-based. The procedure, abridged:
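Murine mastocytoma P815 stably transfected cells were used: P815-mIDO1 clone 6 for mouse IDO1 and P815B-hIDO1 clone 6 for human IDO1. Cells with inhibitor were incubated at 37 °C until under 50% of tryptophan was consumed, as tracked in control wells by pDMAB absorbance at 480 nm. Supernatant was TCA-precipitated, and tryptophan and kynurenine were quantified by C18 HPLC. Values are the mean of ≥2 independent assays.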

In assay [4] the target is Tryptophan 2,3-dioxygenase (Mus musculus, UniProt P48776). Put plainly: Inhibition of mouse TDO in P815 clone 12 cells by HPLC analysis. The assay is classed as cell-based.
Tryptophan 2,3-dioxygenase (Mus musculus, UniProt P48776), sequence (P48776 whole entry): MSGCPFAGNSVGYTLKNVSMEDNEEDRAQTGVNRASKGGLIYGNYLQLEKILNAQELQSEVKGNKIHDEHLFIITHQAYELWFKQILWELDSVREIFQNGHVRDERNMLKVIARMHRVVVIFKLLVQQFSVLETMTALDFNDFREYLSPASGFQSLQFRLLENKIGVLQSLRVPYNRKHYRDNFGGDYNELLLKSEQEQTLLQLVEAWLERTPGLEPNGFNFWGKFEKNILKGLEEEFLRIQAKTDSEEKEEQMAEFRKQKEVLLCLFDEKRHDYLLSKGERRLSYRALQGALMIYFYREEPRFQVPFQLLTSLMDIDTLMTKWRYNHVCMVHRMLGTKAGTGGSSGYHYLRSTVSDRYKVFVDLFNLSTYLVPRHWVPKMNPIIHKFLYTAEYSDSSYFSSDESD
In assay [5] the target is Tryptophan 2,3-dioxygenase (Homo sapiens, UniProt P48775). Kind of assay: Inhibition of human TDO transfected in mouse P815B clone 19 cells by HPLC analysis. The assay is classed as cell-based.
Tryptophan 2,3-dioxygenase (Homo sapiens, UniProt P48775), sequence (P48775 whole entry): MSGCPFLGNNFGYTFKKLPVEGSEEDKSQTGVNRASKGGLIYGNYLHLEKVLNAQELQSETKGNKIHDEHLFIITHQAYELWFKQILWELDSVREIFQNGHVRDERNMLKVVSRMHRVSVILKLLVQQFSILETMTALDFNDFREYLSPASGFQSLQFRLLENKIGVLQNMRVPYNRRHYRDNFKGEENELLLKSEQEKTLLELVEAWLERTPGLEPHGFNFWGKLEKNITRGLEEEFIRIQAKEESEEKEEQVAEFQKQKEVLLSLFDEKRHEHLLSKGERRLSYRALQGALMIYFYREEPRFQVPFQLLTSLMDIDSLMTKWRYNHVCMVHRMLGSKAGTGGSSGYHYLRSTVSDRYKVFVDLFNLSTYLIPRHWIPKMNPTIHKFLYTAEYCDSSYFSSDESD
Assay [6] has as its target T1, Indoleamine 2,3-dioxygenase 1. Put plainly: Inhibition of human recombinant N-terminal His-tagged IDO1 (Ala2 to Gly403) overexpressed in Escherichia coli BL21 at pH 6.5 after 60 mins by HPLC analysis.
Target sequence in this assay (P14902 whole entry): as the sequence (P14902 whole entry) above
The test system of the next assay is HepG2. Kind of assay: Cytotoxicity against human HepG2 cells after 24 hrs by MTS-PMS assay. The assay is classed as functional. The conditions noted are these: HepG2, 24 h, read-out: LD50 (the source's name). The procedure, abridged:
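Hep G2 cells (2 × 10⁴ per well) in IMDM with 10% FCS exposed to compound titrated 0.001–100 μM for 24 h at 37 °C; living cells counted by MTS/PMS assay; LD₅₀ reported as mean of at least two independent assays with standard deviation.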
Background: Tetrazolium dyes change colour on reduction, which living cells bring about.

Assay [7] concerns the target T1, Indoleamine 2,3-dioxygenase 1. To be noted: at 1 mM.
Target sequence in this assay (P14902 whole entry, looked up): as the sequence (P14902 whole entry) above

The structures appear in SMILES notation. Activity calls are given as the source filed them. No cut-off for these calls is given here.

Indoleamine 2,3-dioxygenase 1 (Mus musculus, UniProt P28776), sequence (P28776 whole entry): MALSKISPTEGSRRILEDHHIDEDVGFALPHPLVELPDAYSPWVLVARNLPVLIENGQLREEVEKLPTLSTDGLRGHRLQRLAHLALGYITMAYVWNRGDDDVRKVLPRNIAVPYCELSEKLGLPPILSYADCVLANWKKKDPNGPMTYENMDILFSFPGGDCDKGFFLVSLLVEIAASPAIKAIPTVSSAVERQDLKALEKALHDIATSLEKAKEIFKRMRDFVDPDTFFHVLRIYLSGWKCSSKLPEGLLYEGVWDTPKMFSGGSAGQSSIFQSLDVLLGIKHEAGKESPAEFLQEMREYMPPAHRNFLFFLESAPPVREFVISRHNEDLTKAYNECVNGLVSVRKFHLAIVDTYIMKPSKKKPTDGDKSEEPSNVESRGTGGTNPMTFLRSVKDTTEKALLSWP

For the molecule `Cc1ccccc1-c1c[nH]nn1`, the IC50 (in general, the concentration needed to halve the response being measured) in assay [1] was above 100 µM; in assay [3], 1.7 µM; in assay [4], above 100 µM; in assay [5] it was above 100 µM; in assay [6] it was 39 µM. Further, in assay [2], the inhibition entry was “Active”. Also, in the assay on HepG2, the CC50 was above 100 µM.
Turning to `Fc1ccc(-c2cnnn2-c2ccccc2)cc1`, the inhibition result in assay [7] is “inactive”.
In the case of `O=[N+]([O-])c1cccc(-c2c[nH]nn2)c1`, the IC50 in assay [1] is 24 µM; in assay [3], 0.11 µM; in assay [4], above 100 µM; in assay [5] it was above 100 µM; in assay [6], 15 µM. The inhibition result in assay [2] is “Active”. Moreover, in the assay on HepG2, the CC50 is above 100 µM.
Take `Cn1nncc1-c1ccccc1`: the inhibition result in assay [7] is “inactive”.
As for `O=Cc1ccccc1-c1c[nH]nn1`, the IC50 in assay [6] was 1300 µM.
For `Fc1ccc2c(/C=C/c3nnn[nH]3)c[nH]c2c1`, the inhibition entry in assay [2] is “Active”. The IC50 is above 100 µM in assay [3] and 17 µM in assay [4]. Also, the CC50 in the assay on HepG2 is above 100 µM.
On to `Clc1ccccc1-c1cnn[nH]1`, for which the inhibition entry in assay [2] is “Active”. For the same molecule, in the assay on HepG2, the CC50 is above 100 µM.
Turning to `Nc1cccc(-c2c[nH]nn2)c1`, the IC50 is above 100 µM in assay [1]; 4 µM in assay [3]; above 100 µM in assay [4]; above 100 µM in assay [5]; 1500 µM in assay [6]. Also, the inhibition result in assay [2] was “Active”. In addition, in the assay on HepG2, the CC50 is above 100 µM.
On to `CCc1cccc(-c2c[nH]nn2)c1`, for which the IC50 in assay [1] is 1.1 µM; in assay [3] it was 0.03 µM; in assay [4], above 100 µM; in assay [5] it was above 100 µM; in assay [6], 13 µM. In assay [2], the inhibition result was “Active”. Further, the CC50 in the assay with HepG2 is above 100 µM.
With `Brc1ccccc1-c1c[nH]nn1`, the IC50 in assay [1] was 2.6 µM; in assay [3], 0.034 µM; in assay [4] it was above 100 µM; in assay [5] it was above 100 µM; in assay [6] it was 6.4 µM.
`c1ccc(-c2ccncn2)cc1`: in assay [7], the inhibition result was “inactive”.
Same read-out and setting: as for `c1ccc(Cc2c[nH]nn2)cc1`, the entry is “inactive”.
With `CNc1ccccc1-c1c[nH]nn1`, in assay [6], the IC50 was 1800 µM.
`Oc1ccccc1-c1c[nH]nn1`: the IC50 in assay [1] was 1.7 µM; in assay [3], 0.022 µM; in assay [4], above 100 µM; in assay [5] it was above 100 µM; in assay [6], 15 µM. For the same molecule, in assay [2], the inhibition result is “Active”. In addition, the CC50 in the assay with HepG2 is above 100 µM.
In the case of `c1ccc(Cn2nncc2-c2ccccc2)cc1`, the inhibition entry in assay [7] was “inactive”.
Regarding `FC(F)(F)c1cc(-c2c[nH]nn2)ccn1`, the IC50 in assay [1] was 56 µM; in assay [3], 0.34 µM; in assay [4], above 100 µM; in assay [5], above 100 µM; in assay [6], 15 µM. Also, the inhibition entry in assay [2] was “Active”. For the same molecule, the CC50 in the assay on HepG2 is above 100 µM.
`CCn1ncc(-c2ccccc2)n1`: the inhibition result in assay [7] was “inactive”.
Regarding `Brc1cccc(-c2c[nH]nn2)c1`, the IC50 in assay [1] is 0.94 µM; in assay [3], 0.023 µM; in assay [4], above 100 µM; in assay [5] it was above 100 µM; in assay [6] it was 2 µM. In addition, the inhibition entry in assay [2] was “Active”. Besides, in the assay on HepG2, the CC50 is above 100 µM.
For `Cn1cc(-c2ccccc2)nn1`, the inhibition result in assay [7] was “inactive”.
As for `C1=C(c2c[nH]nn2)CCCC1`, the inhibition entry in assay [7] is “inactive”.
`c1cc(-c2c[nH]cn2)ccn1`: in assay [6], the IC50 worked out at 1800 µM.
With `CCCCn1nncc1-c1ccccc1`, the inhibition entry in assay [7] is “inactive”.
`Nc1ccccc1-c1c[nH]nn1`: the half-inhibitory concentration (IC50) in assay [1] was above 100 µM; in assay [3], 1.7 µM; in assay [4], above 100 µM; in assay [5] it was above 100 µM; in assay [6], 60 µM. The inhibition entry in assay [2] is “Active”. Besides, the CC50 in the assay with HepG2 is above 100 µM.
Consider `NCCc1ccccc1-c1c[nH]nn1`, for which the inhibition result in assay [7] is “inactive”.
On the same count and under the same terms, as for `CCn1nncc1-c1ccccc1`, the entry is “inactive”.
For `Fc1ccc(-c2cnn[nH]2)cc1`, in assay [2], the inhibition entry is “Active”. Also, the CC50 in the assay on HepG2 is above 100 µM.
As for `CCCCn1cc(-c2ccccc2)nn1`, the inhibition result in assay [7] is “inactive”.
`Cc1ccc(N)cc1-c1c[nH]nn1`: the half-maximal inhibitory concentration (IC50) in assay [6] was found to be 3200 µM.
In the case of `c1cc(-c2ccncc2)ccn1`, the inhibition entry in assay [7] was “inactive”.
On the same count and under the same terms, as for `c1ccc(-c2ccncc2)cc1`, the entry is “inactive”.
Still for that read-out and setting: as for `CCn1cc(-c2ccccc2)nn1`, the entry is “inactive”.
Take `N#Cc1cccc(-c2c[nH]nn2)c1`: the IC50 in assay [1] is 2.9 µM; in assay [3] it was 0.029 µM; in assay [4] it was above 100 µM; in assay [5] it was above 100 µM; in assay [6], 2.8 µM. Besides, the inhibition result in assay [2] was “Active”. Moreover, the CC50 with HepG2 was above 100 µM.
Take `FC(F)(F)c1cccc(-c2c[nH]nn2)c1`: the IC50 in assay [1] was 9 µM; in assay [3], 0.07 µM; in assay [4], above 100 µM; in assay [5] it was above 100 µM; in assay [6], 6 µM. Besides, in assay [2], the inhibition result was “Active”. Further, the CC50 with HepG2 is above 100 µM.
For the molecule `Cc1cccc(NC(=O)C(F)(F)F)c1-c1c[nH]nn1`, in assay [6], the IC50 is 3000 µM.
With `Cc1ccc(-c2c[nH]nn2)cc1`, the half-inhibitory concentration (IC50) in assay [6] was found to be 1000 µM.
The same measure, in the same setting: as for `Cc1cccc(N)c1-c1c[nH]nn1`, the figure is 1200 µM.
As to `Brc1ccccc1-c1cnn[nH]1`, the inhibition entry in assay [2] was “Active”. Moreover, the CC50 in the assay on HepG2 was above 100 µM.
Turning to `FC(F)(F)c1ccc(-c2c[nH]nn2)cc1`, the IC50 in assay [6] amounted to 2300 µM.
As for `COc1ccccc1-c1cnnn1-c1ccccc1`, the inhibition result in assay [7] is “inactive”.
Consider `c1ccc(SCc2c[nH]nn2)cc1`, for which the inhibition result in assay [7] is “inactive”.
As to `Fc1ccccc1-c1c[nH]nn1`, the IC50 in assay [1] was 70 µM; in assay [3] it was 0.63 µM; in assay [4], above 100 µM; in assay [5], above 100 µM; in assay [6], 80 µM. The inhibition result in assay [2] is “Active”. For the same molecule, the CC50 in the assay with HepG2 is above 100 µM.
As for `Cc1cccc(-c2c[nH]nn2)c1`, the IC50 is 7 µM in assay [1]; 0.12 µM in assay [3]; above 100 µM in assay [4]; above 100 µM in assay [5]; 22 µM in assay [6]. The inhibition entry in assay [2] was “Active”. For the same molecule, the CC50 in the assay with HepG2 was above 100 µM.
`Cc1cccc(-c2cnnn2-c2ccccc2)c1`: the inhibition result in assay [7] was “inactive”.
Turning to `CCc1ccccc1-c1c[nH]nn1`, the IC50 in assay [1] is above 100 µM; in assay [3], 13 µM; in assay [4], above 100 µM; in assay [5], above 100 µM; in assay [6] it was 230 µM. Also, in assay [2], the inhibition result is “Active”. Also, in the assay on HepG2, the CC50 was above 100 µM.
Regarding `Cn1cc(-c2cccc(Cl)c2)nn1`, the inhibition result in assay [7] was “inactive”.
On the same count and under the same terms, as for `Oc1ccccc1-c1ccno1`, the entry is “inactive”.
The same measure, in the same setting: as for `c1ccc2[nH]nnc2c1`, the entry is “inactive”.
Take `Brc1cc(-c2c[nH]nn2)ccn1`: the IC50 in assay [1] is 2.9 µM; in assay [3], 0.05 µM; in assay [4], above 100 µM; in assay [5], above 100 µM; in assay [6], 3.3 µM. The inhibition entry in assay [2] was “Active”. For the same molecule, the CC50 in the assay with HepG2 was above 100 µM.
As for `Cn1ncc(-c2ccccc2)n1`, in assay [7], the inhibition entry is “inactive”.
On to `O=C(O)CCc1ccccc1-c1c[nH]nn1`, for which the inhibition entry in assay [7] is “inactive”.
In the case of `Cc1ccc(Cl)cc1-c1c[nH]nn1`, the IC50 in assay [1] was 14 µM; in assay [3] it was 0.12 µM; in assay [4] it was above 100 µM; in assay [5], above 100 µM; in assay [6], 4.3 µM. Besides, the inhibition result in assay [2] was “Active”. Also, the CC50 with HepG2 is above 100 µM.
Regarding `Cc1c(Cl)cccc1-c1c[nH]nn1`, the concentration for half-maximal inhibition (IC50) in assay [6] amounted to 72 µM.
As for `c1ccc(Cn2cc(-c3ccccc3)nn2)cc1`, in assay [7], the inhibition entry is “inactive”.
As to `Nc1nonc1/C(=N/O)Nc1ccc(F)c(Cl)c1`, the inhibition result in assay [2] is “Active”. In addition, the CC50 in the assay with HepG2 is above 100 µM.
With `Oc1ccc(Cl)cc1-c1c[nH]nn1`, in assay [2], the inhibition entry is “Active”. Also, the IC50 is 0.002 µM in assay [3], above 100 µM in assay [4] and above 100 µM in assay [5]. The CC50 in the assay on HepG2 is above 100 µM.
Take `Clc1cccc(-c2cnnn2-c2ccccc2)c1`: the inhibition result in assay [7] is “inactive”.
As to `Cc1ccc2[nH]nnc2c1`, in assay [7], the inhibition entry was “inactive”.
As for `Fc1ccc(-c2c[nH]nn2)cc1`, the half-maximal inhibitory concentration (IC50) was above 100 µM in assay [1]; 2.1 µM in assay [3]; above 100 µM in assay [4]; above 100 µM in assay [5]; 190 µM in assay [6].
With `Cn1nncc1-c1cccc(Cl)c1`, the inhibition entry in assay [7] was “inactive”.
Consider `Nc1nonc1C(=NO)Nc1ccc(F)c(Cl)c1`, for which the IC50 in assay [4] turned out to be 60 µM; in assay [5], 70 µM.
Take `c1ccc(-c2cnnn2-c2ccccc2)cc1`: the inhibition result in assay [7] is “inactive”.
